Laboratory results from ChEMBL document CHEMBL2384906, “Biological activity, design, synthesis and structure activity relationship of some novel derivatives of curcumin containing sulfonamides” (Eur J Med Chem, 2013).
In brackets after ≈: the same amount, converted by molar mass.

Columns and labels:
[1] = tested on: Salmonella typhi; test: Antimicrobial activity against Salmonella typhi ATCC 23564 assessed as diameter of inhibition zone at 40 uM after 24 hrs by Kirby -Baur disc diffusion method; type: functional, Salmonella enterica subsp. enterica serovar Typhi; conditions: Salmonella enterica, ATCC 23564, 24 h; read-out: DIZ
[2] = tested on: Staphylococcus aureus; test: Antimicrobial activity against Staphylococcus aureus ATCC 11632 after 24 hrs by broth micro serial dilution method; type: functional; conditions: ATCC 11632, 24 h
Method in brief: (§1)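 This was broth microdilution in autoclaved Mueller-Hinton broth. 150 µL of compound per well was serially diluted […], and 50 µL of test organism was added. Plates were incubated 24 h at 37 °C and optical density was read.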

[3] = tested on: Aspergillus niger; test: Antifungal activity against Aspergillus niger MTCC 1108 assessed as zone of inhibition at 80 uM after 48 hrs by disc diffusion method; type: functional; conditions: MTCC 1108, 48 h, read-out: IZ
Method in brief: (§2)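 Spores from 4-day potato dextrose agar cultures, suspended in sterile water at 1.5 × 10⁵ CFU/mL. 0.2 mL was spread on potato dextrose agar. 5 mm filter-paper discs soaked with test compound were laid on the lawn. Incubation was 48 h at 28 °C, then the inhibition zone was measured in mm. Fluconazole was the positive control and acetone the negative control.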

[4] = tested on: Bacillus cereus; test: Antimicrobial activity against Bacillus cereus MTCC 7350 assessed as diameter of inhibition zone at 20 uM after 24 hrs by Kirby -Baur disc diffusion method; type: functional; conditions: MTCC 7350, 24 h, read-out: DIZ
Method in brief: (§3)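 Kirby-Bauer disc diffusion was used. Acetone stocks (160 µM) were serially doubled down to 80, 40 and 20 µM. 4 µL of each went onto 5 mm sterile paper discs, which were dried 30 min at 50 °C. Inoculum was 1.5 × 10⁸ CFU/mL diluted to 3 × 10² CFU/mL, and 50 µL was spread on Mueller-Hinton agar. After 24 h at 37 °C the inhibition-zone diameter was measured. Ciprofloxacin served as positive control.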

[5] = tested on: Aspergillus flavus; test: Antifungal activity against Aspergillus flavus MTCC 1021 after 48 hrs; type: functional; conditions: MTCC 1021, 48 h
[6] = tested on: Salmonella typhi; test: Antimicrobial activity against Salmonella typhi ATCC 23564 assessed as diameter of inhibition zone at 80 uM after 24 hrs by Kirby -Baur disc diffusion method; type: functional, Salmonella enterica subsp. enterica serovar Typhi; conditions: Salmonella enterica, ATCC 23564, 24 h; read-out: DIZ
[7] = tested on: HepG2; test: Cytotoxicity against human HepG2 cells after 24 hrs by MTT assay; type: functional, cell-based
Method in brief: (§4)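 The MTT assay seeded 5 × 10⁴ cells per well and grew them 24 h in RPMI 1640 with compound at 2.5–200 µM. Medium without cells was the blank and adriamycin the positive control. MTT was added for 4 h at 37 °C, formazan was solubilised, and absorbance was read at 570 nm. IC50 is the concentration that cuts viability 50% against untreated cells.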

[8] = tested on: HCT-116; test: Cytotoxicity against human HCT116 cells after 24 hrs by MTT assay; type: functional, cell-based; method in brief: as §4
[9] = tested on: Pseudomonas aeruginosa; test: Antimicrobial activity against Pseudomonas aeruginosa ATCC 15499 assessed as diameter of inhibition zone at 20 uM after 24 hrs by Kirby -Baur disc diffusion method; type: functional; conditions: ATCC 15499, 24 h, read-out: DIZ; method in brief: as §3
[10] = tested on: QG-56; test: Cytotoxicity against human QG56 cells after 24 hrs by MTT assay; type: functional, cell-based; method in brief: as §4
[11] = tested on: Bacillus cereus; test: Antimicrobial activity against Bacillus cereus MTCC 7350 assessed as diameter of inhibition zone at 80 uM after 24 hrs by Kirby -Baur disc diffusion method; type: functional; conditions: MTCC 7350, 24 h, read-out: DIZ; method in brief: as §3
[12] = tested on: Trichoderma viride; test: Antifungal activity against Trichoderma viride MTCC 1107 assessed as zone of inhibition at 80 uM after 48 hrs by disc diffusion method; type: functional; conditions: MTCC 1107, 48 h, read-out: IZ; method in brief: as §2
[13] = tested on: Curvularia lunata; test: Antifungal activity against Curvularia lunata MTCC 581 assessed as zone of inhibition at 40 uM after 48 hrs by disc diffusion method; type: functional; conditions: MTCC 581, 48 h, read-out: IZ; method in brief: as §2
[14] = tested on: Aspergillus flavus; test: Antifungal activity against Aspergillus flavus MTCC 1021 assessed as zone of inhibition at 80 uM after 48 hrs by disc diffusion method; type: functional; conditions: MTCC 1021, 48 h, read-out: IZ; method in brief: as §2
[15] = tested on: HeLa; test: Cytotoxicity against human HeLa cells after 24 hrs by MTT assay; type: functional, cell-based; method in brief: as §4
[16] = tested on: Aspergillus flavus; test: Antifungal activity against Aspergillus flavus MTCC 1021 assessed as zone of inhibition at 20 uM after 48 hrs by disc diffusion method; type: functional; conditions: MTCC 1021, 48 h, read-out: IZ; method in brief: as §2
[17] = tested on: Pseudomonas aeruginosa; test: Antimicrobial activity against Pseudomonas aeruginosa ATCC 15499 assessed as diameter of inhibition zone at 80 uM after 24 hrs by Kirby -Baur disc diffusion method; type: functional; conditions: ATCC 15499, 24 h, read-out: DIZ; method in brief: as §3
[18] = tested on: Trichoderma viride; test: Antifungal activity against Trichoderma viride MTCC 1107 after 48 hrs; type: functional; conditions: MTCC 1107, 48 h
[19] = tested on: Bacillus cereus; test: Antimicrobial activity against Bacillus cereus MTCC 7350 assessed as diameter of inhibition zone at 40 uM after 24 hrs by Kirby -Baur disc diffusion method; type: functional; conditions: MTCC 7350, 24 h, read-out: DIZ; method in brief: as §3
[20] = tested on: Aspergillus niger; test: Antifungal activity against Aspergillus niger MTCC 1108 after 48 hrs; type: functional; conditions: MTCC 1108, 48 h
[21] = tested on: Escherichia coli; test: Antimicrobial activity against Escherichia coli ATCC 35218 after 24 hrs by broth micro serial dilution method; type: functional; conditions: ATCC 35218, 24 h; method in brief: as §1
[22] = tested on: Trichoderma viride; test: Antifungal activity against Trichoderma viride MTCC 1107 assessed as zone of inhibition at 40 uM after 48 hrs by disc diffusion method; type: functional; conditions: MTCC 1107, 48 h, read-out: IZ; method in brief: as §2
[23] = tested on: Pseudomonas aeruginosa; test: Antimicrobial activity against Pseudomonas aeruginosa ATCC 15499 assessed as diameter of inhibition zone at 40 uM after 24 hrs by Kirby -Baur disc diffusion method; type: functional; conditions: ATCC 15499, 24 h, read-out: DIZ; method in brief: as §3
[24] = tested on: Escherichia coli; test: Antimicrobial activity against Escherichia coli ATCC 35218 assessed as diameter of inhibition zone at 40 uM after 24 hrs by Kirby -Baur disc diffusion method; type: functional; conditions: ATCC 35218, 24 h, read-out: DIZ; method in brief: as §3
[25] = tested on: Aspergillus flavus; test: Antifungal activity against Aspergillus flavus MTCC 1021 assessed as zone of inhibition at 40 uM after 48 hrs by disc diffusion method; type: functional; conditions: MTCC 1021, 48 h, read-out: IZ; method in brief: as §2
[26] = tested on: Mus musculus; test: Antiinflammatory activity in mouse assessed as inhibition of carrageenan-induced increase in paw volume at 200 mg/kg administered 1 hr prior to carrageenan challenge measured after 3 hrs relative to control; type: functional
Method in brief: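 Mice were fasted 2 h and placed in groups of five. Controls received saline i.p. Phenylbutazone was given at 100 mg/kg i.p., curcumin at 200 mg/kg i.p., and derivatives at 200 mg/kg. After 1 h, 0.1 mL of 1% carrageenan in saline was injected subplantar into the right hind paw. Paw volume was followed by plethysmometer for 3 h, and % inhibition was calculated as (Vc − Vt)/Vc × 100.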

[27] = tested on: Pseudomonas aeruginosa; test: Antimicrobial activity against Pseudomonas aeruginosa ATCC 15499 after 24 hrs by broth micro serial dilution method; type: functional; conditions: ATCC 15499, 24 h; method in brief: as §1
[28] = tested on: Escherichia coli; test: Antimicrobial activity against Escherichia coli ATCC 35218 assessed as diameter of inhibition zone at 80 uM after 24 hrs by Kirby -Baur disc diffusion method; type: functional; conditions: ATCC 35218, 24 h, read-out: DIZ; method in brief: as §3
[29] = tested on: Staphylococcus aureus; test: Antimicrobial activity against Staphylococcus aureus ATCC 11632 assessed as diameter of inhibition zone at 20 uM after 24 hrs by Kirby -Baur disc diffusion method; type: functional; conditions: ATCC 11632, 24 h, read-out: DIZ; method in brief: as §3
[30] = tested on: Bacillus cereus; test: Antimicrobial activity against Bacillus cereus MTCC 7350 after 24 hrs by broth micro serial dilution method; type: functional; conditions: MTCC 7350, 24 h; method in brief: as §1
[31] = tested on: Salmonella typhi; test: Antimicrobial activity against Salmonella typhi ATCC 23564 assessed as diameter of inhibition zone at 20 uM after 24 hrs by Kirby -Baur disc diffusion method; type: functional, Salmonella enterica subsp. enterica serovar Typhi; conditions: Salmonella enterica, ATCC 23564, 24 h; read-out: DIZ
[32] = tested on: Staphylococcus aureus; test: Antimicrobial activity against Staphylococcus aureus ATCC 11632 assessed as diameter of inhibition zone at 80 uM after 24 hrs by Kirby -Baur disc diffusion method; type: functional; conditions: ATCC 11632, 24 h, read-out: DIZ; method in brief: as §3
[33] = tested on: Curvularia lunata; test: Antifungal activity against Curvularia lunata MTCC 581 assessed as zone of inhibition at 20 uM after 48 hrs by disc diffusion method; type: functional; conditions: MTCC 581, 48 h, read-out: IZ; method in brief: as §2
[34] = tested on: Trichoderma viride; test: Antifungal activity against Trichoderma viride MTCC 1107 assessed as zone of inhibition at 20 uM after 48 hrs by disc diffusion method; type: functional; conditions: MTCC 1107, 48 h, read-out: IZ; method in brief: as §2
[35] = tested on: Aspergillus niger; test: Antifungal activity against Aspergillus niger MTCC 1108 assessed as zone of inhibition at 40 uM after 48 hrs by disc diffusion method; type: functional; conditions: MTCC 1108, 48 h, read-out: IZ; method in brief: as §2
[36] = tested on: Salmonella typhi; test: Antimicrobial activity against Salmonella typhi ATCC 23564 after 24 hrs by broth micro serial dilution method; type: functional, Salmonella enterica subsp. enterica serovar Typhi; conditions: Salmonella enterica, ATCC 23564, 24 h
[37] = tested on: Staphylococcus aureus; test: Antimicrobial activity against Staphylococcus aureus ATCC 11632 assessed as diameter of inhibition zone at 40 uM after 24 hrs by Kirby -Baur disc diffusion method; type: functional; conditions: ATCC 11632, 24 h, read-out: DIZ; method in brief: as §3
[38] = tested on: Escherichia coli; test: Antimicrobial activity against Escherichia coli ATCC 35218 assessed as diameter of inhibition zone at 20 uM after 24 hrs by Kirby -Baur disc diffusion method; type: functional; conditions: ATCC 35218, 24 h, read-out: DIZ; method in brief: as §3
[39] = tested on: Curvularia lunata; test: Antifungal activity against Curvularia lunata MTCC 581 after 48 hrs; type: functional; conditions: MTCC 581, 48 h
[40] = tested on: Aspergillus niger; test: Antifungal activity against Aspergillus niger MTCC 1108 assessed as zone of inhibition at 20 uM after 48 hrs by disc diffusion method; type: functional; conditions: MTCC 1108, 48 h, read-out: IZ; method in brief: as §2
[41] = tested on: Curvularia lunata; test: Antifungal activity against Curvularia lunata MTCC 581 assessed as zone of inhibition at 80 uM after 48 hrs by disc diffusion method; type: functional; conditions: MTCC 581, 48 h, read-out: IZ; method in brief: as §2

## COc1ccc(NS(=O)(=O)c2ccc(/N=C(\C=C\c3ccc(O)c(OC)c3)CC(/C=C/c3ccc(O)c(OC)c3)=N/c3ccc(S(=O)(=O)Nc4ccc(OC)nn4)cc3)cc2)nn1
[1]
  zone of inhibition at 40 µM: 19 mm
[2]
  MIC: 40 µM (≈ 35.7 µg/mL)
[3]
  zone of inhibition at 80 µM: 12 mm
[4]
  zone of inhibition at 20 µM: 13 mm
[5]
  MIC: 80 µM (≈ 71.4 µg/mL)
[6]
  zone of inhibition at 80 µM: 21 mm
[7]
  IC50: 50 µM
[8]
  IC50: 25 µM
[9]
  zone of inhibition at 20 µM: 12 mm
[10]
  IC50: 50 µM
[11]
  zone of inhibition at 80 µM: 22 mm
[12]
  zone of inhibition at 80 µM: 19 mm
[13]
  zone of inhibition at 40 µM: 15 mm
[14]
  zone of inhibition at 80 µM: 13 mm
[15]
  IC50: 50 µM
[16]
  zone of inhibition at 20 µM: 9 mm
[17]
  zone of inhibition at 80 µM: 22 mm
[18]
  MIC: 20 µM (≈ 17.9 µg/mL)
[19]
  zone of inhibition at 40 µM: 17 mm
[20]
  MIC: 40 µM (≈ 35.7 µg/mL)
[21]
  MIC: 40 µM (≈ 35.7 µg/mL)
[22]
  zone of inhibition at 40 µM: 16 mm
[23]
  zone of inhibition at 40 µM: 19 mm
[24]
  zone of inhibition at 40 µM: 17 mm
[25]
  zone of inhibition at 40 µM: 11 mm
[26]
  inhibition in vivo at 200 mg/kg: 33.8%
[27]
  MIC: 40 µM (≈ 35.7 µg/mL)
[28]
  zone of inhibition at 80 µM: 19 mm
[29]
  zone of inhibition at 20 µM: 11 mm
[30]
  MIC: 40 µM (≈ 35.7 µg/mL)
[31]
  zone of inhibition at 20 µM: 14 mm
[32]
  zone of inhibition at 80 µM: 21 mm
[33]
  zone of inhibition at 20 µM: 12 mm
[34]
  zone of inhibition at 20 µM: 12 mm
[35]
  zone of inhibition at 40 µM: 10 mm
[36]
  MIC: 40 µM (≈ 35.7 µg/mL)
[37]
  zone of inhibition at 40 µM: 19 mm
[38]
  zone of inhibition at 20 µM: 14 mm
[39]
  MIC: 20 µM (≈ 17.9 µg/mL)
[40]
  zone of inhibition at 20 µM: 8 mm
[41]
  zone of inhibition at 80 µM: 18 mm
